Measurements: ChEMBL document CHEMBL3045357, “DNA adducts as biomarkers for oxidative and genotoxic stress from pesticides in crop plants” (J Agric Food Chem, 2008)

Legend:
Assay type in all cases: organism-based
Conditions in all cases: in vivo, other, 336 h
[1] = system: Glycine max; test: Genotoxicity in Glycine max (soybean) exposed to compound through spray 4 times over 2 weeks assessed as relative adduct level A3 measured per 10^9 nucleotides using HX-dG internal standard using [32P]labeling based autoradiography relative to untreated control
How it was run: (§1)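 Plants (2–6 weeks grown), groups of 2–4, sprayed 4 times over 2 weeks with formulations diluted per label (chlorothalonil 1:256, carbaryl 1:64 in water); controls water-sprayed. DNA from 1 g leaf via DNeasy Maxi kit. 10 µg DNA digested with micrococcal nuclease/spleen phosphodiesterase (4 h, 37 °C), NP1-enriched (45 min, 37 °C), labelled with [γ-32P]ATP/T4 kinase (45 min, 37 °C).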

[2] = system: Glycine max; test: Genotoxicity in Glycine max (soybean) exposed to compound through spray 4 times over 2 weeks assessed as relative adduct level A3 measured per 10^9 nucleotides using [32P]labeling based autoradiography relative to untreated control; how it was run: as §1
[3] = system: Glycine max; test: Genotoxicity in Glycine max (soybean) exposed to compound through spray 4 times over 2 weeks assessed as relative adduct level A2 measured per 10^9 nucleotides using [32P]labeling based autoradiography relative to untreated control; how it was run: as §1
[4] = system: Glycine max; test: Genotoxicity in Glycine max (soybean) exposed to compound through spray 4 times over 2 weeks assessed as relative adduct level A1 measured per 10^9 nucleotides using [32P]labeling based autoradiography relative to untreated control; how it was run: as §1
[5] = system: Glycine max; test: Genotoxicity in Glycine max (soybean) exposed to compound through spray 4 times over 2 weeks assessed as HNE-dG adducts using [32P]labeling based autoradiography (reference value: 34 cpm); how it was run: as §1
[6] = system: Glycine max; test: Genotoxicity in Glycine max (soybean) exposed to compound through spray 4 times over 2 weeks assessed as relative adduct level A2 measured per 10^9 nucleotides using HX-dG internal standard using [32P]labeling based autoradiography relative to untreated control; how it was run: as §1
[7] = system: Glycine max; test: Genotoxicity in Glycine max (soybean) exposed to compound through spray 4 times over 2 weeks assessed as relative adduct level A1 measured per 10^9 nucleotides using HX-dG internal standard using [32P]labeling based autoradiography relative to untreated control; how it was run: as §1
[8] = system: Glycine max; test: Genotoxicity in Glycine max (soybean) exposed to compound through spray 4 times over 2 weeks assessed as HX-dG adducts using [32P]labeling based autoradiography; how it was run: as §1
[9] = system: Glycine max; test: Genotoxicity in Glycine max (soybean) exposed to compound through spray 4 times over 2 weeks assessed as HNE-dG adducts measured per 10^9 nucleotides using [32P]labeling based autoradiography (reference value: 2 no unit); how it was run: as §1
[10] = system: Glycine max; test: Genotoxicity in Glycine max (soybean) exposed to compound through spray 4 times over 2 weeks assessed as HX-dG adducts measured per 10^9 nucleotides using [32P]labeling based autoradiography; how it was run: as §1
[11] = system: Glycine max; test: Genotoxicity in Glycine max (soybean) exposed to compound through spray 4 times over 2 weeks assessed as relative adduct level A5 measured per 10^9 nucleotides using HX-dG internal standard using [32P]labeling based autoradiography relative to untreated control; how it was run: as §1
[12] = system: Glycine max; test: Genotoxicity in Glycine max (soybean) exposed to compound through spray 4 times over 2 weeks assessed as relative adduct level A4 measured per 10^9 nucleotides using HX-dG internal standard using [32P]labeling based autoradiography relative to untreated control; how it was run: as §1
[13] = system: Glycine max; test: Genotoxicity in Glycine max (soybean) exposed to compound through spray 4 times over 2 weeks assessed as relative adduct level A5 measured per 10^9 nucleotides using [32P]labeling based autoradiography relative to untreated control; how it was run: as §1
[14] = system: Glycine max; test: Genotoxicity in Glycine max (soybean) exposed to compound through spray 4 times over 2 weeks assessed as relative adduct level A4 measured per 10^9 nucleotides using [32P]labeling based autoradiography relative to untreated control; how it was run: as §1

Compound	Activity [1] [cpm]	Activity [2]	Activity [3]	Activity [4]	Activity [5] [cpm]	Activity [6] [cpm]	Activity [7] [cpm]	Activity [8] [cpm]	Activity [9]	Activity [10]	Activity [11] [cpm]	Activity [12] [cpm]	Activity [13]	Activity [14]
CC(C)[C@H](C(=O)O[C@H](C#N)c1cccc(Oc2ccccc2)c1)c1ccc(Cl)cc1	7857	154	49	26	3062	2477	1344	8264	60	215	–	–	–	–
CNC(=O)Oc1cccc2ccccc12 [CARBARIL]	809	16	11	11	2956	571	569	6310	58	164	2767	773	54	15
